STEP block – STEP phosphatase inhibitors, primary screen, biochemical, fluorescence intensity, uHTS; Tyrosine-protein phosphatase non-receptor type 5 (Homo sapiens), P54829; recombinant STEP, OMFP fluorogenic substrate; inhibition, % at 20 µM; hit rate 0.25% among 360,000; AID 588621, 2011;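 active = inhibition at 20 µM, scaled per plate between control wells, above about 37%, limit read from the data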;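 also: 0% = DMSO with enzyme and substrate and 100% = substrate only without enzyme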
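Material: STEP (striatal-enriched tyrosine phosphatase) enzyme, cell-free | Medium: 50 mM Bis-Tris pH 6.0 with 2.5 mM DTT and 0.005% Tween 20 | Read-out: Percent inhibition scaled to no-enzyme and uninhibited-enzyme controls, plate-pattern corrected | Signal: Fluorescence read at 480 nm ex / 540 nm em | Times: 20 min reaction, room temperature, in the dark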
Rpn11 inh – Rpn11 (PSMD14) deubiquitinase inhibitors, primary screen, biochemical, fluorescence polarization, uHTS. 26S proteasome non-ATPase regulatory subunit 14 (Homo sapiens), O00487. human 26S proteasome, Ub4-pepOG fluorescence polarization; 20S core pre-blocked with epoxomicin. inhibition, % at 20 µM. hit rate 0.59% among 360,000. AID 588493, 2011;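 active = inhibition at 20 µM, scaled to each plate's controls, above about 33%, limit read from the data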
Scp-1 inhibitor – Scp-1 phosphatase inhibitors, primary screen, biochemical, colorimetric, uHTS; hit rate 0.88% among 340,000; Carboxy-terminal domain RNA polymerase II polypeptide A small phosphatase 1 (Homo …; inhibition, % at 20 µM; Recombinant Scp1, phosphopeptide, malachite green phosphate absorbance; AID 493091, 2011;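 active = inhibition above about 50% at 20 µM, limit read from the data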;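 also: plate controls were DMSO wells with enzyme for no effect and wells lacking enzyme for full effect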
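Material – SCP-1 phosphatase catalytic domain, residues 76-261 · Buffer or medium – Acidic Tris acetate buffer with magnesium and detergent · Also added – Phospho 17-mer peptide substrate · Compound – single 20 µM dose, 1% DMSO · Times – 45 min room-temperature reaction, 5 min colour, 30 min stabiliser · Technique – Phosphate-binding colour reagent, absorbance read at 630 nm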
DNMT1 inh – human DNMT1 methyltransferase inhibitors, primary screen, biochemical, molecular beacon, fluorescence, HinP1I cleavage, uHTS; DNA (cytosine-5)-methyltransferase 1 (Homo sapiens), P26358; inhibition (reported as % activation of signal), % at 10 µM; hit rate 0.83% among 360,000; AID 588458, 2011; in the data active = inhibition above about 50%
Target sequence (P26358 504-1616 limits assumed): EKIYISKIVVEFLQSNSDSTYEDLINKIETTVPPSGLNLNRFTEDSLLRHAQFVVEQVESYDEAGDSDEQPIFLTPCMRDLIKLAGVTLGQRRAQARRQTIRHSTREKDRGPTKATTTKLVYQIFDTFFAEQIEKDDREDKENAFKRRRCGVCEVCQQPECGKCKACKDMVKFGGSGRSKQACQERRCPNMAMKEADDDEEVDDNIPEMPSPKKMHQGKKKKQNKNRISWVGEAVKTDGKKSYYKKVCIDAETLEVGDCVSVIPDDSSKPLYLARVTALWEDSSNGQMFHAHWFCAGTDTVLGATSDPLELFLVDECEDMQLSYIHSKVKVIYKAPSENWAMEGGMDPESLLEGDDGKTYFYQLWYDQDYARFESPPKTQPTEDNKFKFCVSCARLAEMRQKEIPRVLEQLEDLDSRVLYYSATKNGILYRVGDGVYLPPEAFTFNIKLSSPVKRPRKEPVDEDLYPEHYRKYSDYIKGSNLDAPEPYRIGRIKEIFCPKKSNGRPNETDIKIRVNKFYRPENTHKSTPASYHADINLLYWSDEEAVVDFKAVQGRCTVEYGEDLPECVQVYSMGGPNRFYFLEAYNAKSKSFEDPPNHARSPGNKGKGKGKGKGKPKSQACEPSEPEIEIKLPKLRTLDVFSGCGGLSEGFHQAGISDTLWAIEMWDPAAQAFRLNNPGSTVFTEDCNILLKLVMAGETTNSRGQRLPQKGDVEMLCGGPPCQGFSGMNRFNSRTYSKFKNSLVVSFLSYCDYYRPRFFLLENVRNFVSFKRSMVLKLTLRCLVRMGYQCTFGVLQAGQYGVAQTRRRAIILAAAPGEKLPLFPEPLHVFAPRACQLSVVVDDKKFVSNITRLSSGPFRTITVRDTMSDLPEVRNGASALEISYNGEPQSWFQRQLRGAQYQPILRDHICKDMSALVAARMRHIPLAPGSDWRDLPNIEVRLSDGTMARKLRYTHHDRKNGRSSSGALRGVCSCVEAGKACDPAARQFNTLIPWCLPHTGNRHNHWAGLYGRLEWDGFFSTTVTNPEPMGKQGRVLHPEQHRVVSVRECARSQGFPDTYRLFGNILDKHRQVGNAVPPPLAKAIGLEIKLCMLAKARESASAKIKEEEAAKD
SUMO1 PPI mod – modulators of SUMO1 protein-protein interactions, primary screen, biochemical, uHTS. AID 602429, 2012. hit rate 0.33% among 360,000. inhibition, % at 20 µM. SUMO1 binding to a labelled peptide, TR-FRET, 1 h; in the data active = inhibition above about 37%
LMPTP block – LMPTP phosphatase inhibitors, primary screen, biochemical, fluorescence intensity, uHTS. Low molecular weight phosphotyrosine protein phosphatase (Homo sapiens), P24666. recombinant LMPTP-A, OMFP fluorogenic substrate. inhibition, % at 20 µM. hit rate 0.22% among 360,000;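 active = compounds that cut the enzyme signal by at least half of the control window in the single-dose screen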;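 also: plate controls were DMSO wells with enzyme plus substrate for no effect and substrate without enzyme for full effect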
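Assay system: LMPTP-A enzyme. Input: 0.625 nM LMPTP-A final. Probe or stimulus: 400 µM OMFP. Compound dosing: single 20 µM dose. Schedule: 50 min dark incubation at room temperature. Detection: fluorescence intensity of OMFP turnover product. Read-out: percent inhibition versus substrate-only and uninhibited controls. Benchmarks: no-enzyme low control, uninhibited high control.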
DNMT1 interf DR – spectral interference with molecular beacon fluorescence, dose response, artefact control for DNMT1 inhibitor project, biochemical, fluorescent molecular beacon | shares compounds with DNMT1 inh | spectral interference counter-screen | IC50, µM | 200 tested, under 10 active | AID 602382, 2012; call rule not given here
DNMT1 inh conf – DNMT1 methyltransferase inhibitor retest, confirmation, biochemical, molecular beacon, fluorescence, single concentration; shares compounds with DNMT1 inh; DNMT1 molecular beacon HinP1I cleavage; inhibition, % at 10 µM; hit rate 8% among 2,300; AID 602385, 2012;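 active = average inhibition of at least 30% in the single-concentration confirmation test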
Beacon interf – beacon fluorescence artifact counter-screen | shares compounds with DNMT1 inh | DNMT1 molecular beacon spectral interference counterscreen, fluorescence 485/520 | activation (fluorescence interference), % at 10 µM | hit rate 1% among 2,300 | AID 602387;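 active = activation of at least 30% at 10 µM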;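 also: DNMT1 catalytic domain with a HinP1I cleavage step and a FAM/dabcyl DNA beacon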
Numbers without * were called inactive; nt = no result given. An excerpt weighted towards active compounds, which were near 2.3% of everything screened.

SMILES	STEP block	Rpn11 inh	Scp-1 inhibitor	DNMT1 inh	SUMO1 PPI mod	LMPTP block	DNMT1 inh conf	Beacon interf	others
COc1cc(/C=C2/SC(=O)N(Cc3ccccc3Cl)C2=O)ccc1OCc1ccncc1	-1.2	3.2	17.5	63.9*	0.3	-0.2	7.2	8.5
CCCC(C(=O)Nc1ccc2c(C)cc(=O)oc2c1)c1ccccc1 (centres undefined)	-0.3	15.2	-6.1	3.4	-3.8	-1.3	nt	nt
C[C@H](NC(=O)[C@@H]1CSC2c3ccccc3C(=O)N21)C(=O)NCc1c(F)cccc1Cl (some centres undefined)	1.8	-11.8	-5.1	-0.6	0.8	-0.5	nt	nt
CCC1CCc2sc(C(=O)NNC(=O)c3ccncc3)cc2C1 (centres undefined)	-1.0	1.5	-3.8	88.2*	4.0	0.3	5.4	6.2
NC(=O)CC(NC(=O)Cc1ccc(Br)cc1)c1ccc(N2CCC(Cc3ccccc3)CC2)c([N+](=O)[O-])c1 (centres undefined)	6.6	-8.3	8.4	86.9*	5.9	0.1	-7.0	-4.8
O=C(CCl)N(O)c1ccc(C=Cc2ccccc2)cc1	0.4	-4.1	7.1	14.5	-15.3	-0.6	nt	nt
O=C(CSc1nc2ccccc2c(=O)[nH]1)c1cccs1	-1.2	2.3	-12.7	-0.6	-2.9	-2.7	nt	nt
C/C(=N/NC(=O)c1cc(-c2cccc([N+](=O)[O-])c2)n[nH]1)c1cccc(O)c1	-0.3	1.1	-1.7	88.5*	-13.7	0.0	2.8	5.2
CCc1nn(CC(=O)NCCCc2ccccc2)c(=O)c2cc3cc(F)ccc3n12	1.4	-1.7	-4.7	50.9*	5.1	3.0	-0.1	-0.5
S=c1[nH]nc(-c2ccncc2)n1/N=C/c1cn(-c2ccccc2)nc1-c1ccc(Cl)cc1	1.5	-2.6	12.0	74.5*	-0.5	1.6	0.8	6.1
COc1ccc(CCNC(=O)/C=C/c2ccco2)cc1OC	1.1	-1.7	1.4	1.6	-6.1	-0.1	nt	nt
Cc1c(NC(=S)NNC(=O)CCC(=O)O)c(=O)n(-c2ccccc2)n1C	0.0	4.3	-2.0	1.6	-5.7	-0.7	nt	nt
Clc1ccc2c(N/N=C/c3cccc(Br)c3)ccnc2c1	6.0	9.2	-17.2	80.5*	1.1	3.3	4.4	3.5
COc1cc(/C=N/NC(=O)c2nnn(-c3nonc3N)c2C)ccc1OCc1ccc(Cl)cc1	7.7	1.1	nt	58.0*	3.9	19.9	-0.7	-0.7
O=C(O)c1cc(-c2cc3ccccc3o2)nn1-c1ccccc1	8.7	19.9	-2.7	5.9	0.1	0.2	nt	nt
O=C(CCN1CCN(c2ccccc2)CC1)N/N=C/c1ccc(O)c(O)c1O	3.8	-52.7	1.2	78.8*	22.8	66.8*	3.3	1.9
O=C(C[C@H]1C/C=C\C[C@H](NC(=O)OCC2c3ccccc3-c3ccccc32)C(=O)O[C@H](c2ccccc2)CNC1=O)N[C@H](CO)Cc1ccccc1	-1.1	8.9	1.9	56.7*	-1.8	-1.1	5.9	-4.3
Cc1csc(N=Cc2ccc([N+](=O)[O-])o2)n1	8.1	-12.1	nt	86.3*	24.9	42.8	4.4	-5.4
c1ccc(CN2CC[C@@H](Nc3nccn4ccnc34)C2)cc1	-1.9	-0.8	nt	-0.7	3.8	-2.7	nt	nt
COc1ccc(/C=c2\sc3nc(-c4ccccc4OC)nn3c2=O)c(OC)c1	-5.1	-29.9	2.5	70.9*	-2.7	3.6	0.2	-7.9
CC(C)C[C@H](NC(=O)N1CCn2c1nc1ccccc12)C(=O)NCC1CCCO1 (some centres undefined)	-0.9	-7.2	-2.5	2.0	3.3	-0.3	nt	nt
Cc1ccc2ncccc2c1	0.5	3.4	-6.3	2.6	-0.2	-0.8	nt	nt
COc1ccc2c(c1)c[n+](C)c1c3cc(OC)c(OC)cc3ccc21	nt	nt	nt	nt	-114.1	5.1	nt	nt
CCCCCc1cc(=O)oc2c(C(CCN(CC)CC)c3ccc(N(C)C)cc3)c(OC)cc(OC)c12 (centres undefined)	2.2	8.6	-0.2	6.9	-16.5	-0.6	nt	nt
COc1ccc(OC)c2sc(NC(=O)c3ccc(Br)s3)nc12	3.7	-0.4	-9.2	56.6*	13.1	20.8	2.4	-3.4
SMILES	STEP block	Rpn11 inh	Scp-1 inhibitor	DNMT1 inh	SUMO1 PPI mod	LMPTP block	DNMT1 inh conf	Beacon interf	others
S=c1[nH]nc(-c2ccncc2)n1/N=C/C=C/c1ccco1	0.6	-32.6	8.1	62.6*	26.8	-0.9	4.5	3.0
Cc1cc(/C=N/Nc2ccc([N+](=O)[O-])cn2)c(C)n1-c1ccc(C(=O)O)cc1	6.1	30.9	57.0*	61.4*	10.2	12.0	3.9	0.9
CN(Cc1ccc(F)cc1)C(=O)c1cccc(OCc2ccccc2)c1	-0.3	-3.7	-9.8	-9.3	-3.4	0.9	nt	nt
CCCCCOC(=O)Cn1c(=O)oc2ccc(C)cc21	-2.3	2.9	-5.5	72.5*	-1.9	-0.9	1.2	7.6
Cc1noc(C)c1COc1ccc(C(=O)N2CCN(S(=O)(=O)c3cccc(F)c3)CC2)cc1	1.3	0.5	-16.0	-0.4	-1.1	-0.8	nt	nt
COc1ccc(CS(=O)(=O)CC2(O)CCN(C(=O)c3cccc(C(F)(F)F)c3)CC2)cc1	-0.1	3.4	4.8	-1.4	0.0	-1.1	nt	nt
O=S(=O)(Nc1c(S(=O)(=O)c2ccccc2)c2nc3ccccc3nc2n1C1CCCCC1)c1ccccc1	0.4	24.3	4.0	66.8*	49.7*	19.8	46.5*	-6.9	DNMT1 interf DR=>99
